Reference: ChEMBL document CHEMBL1255290, “Characterization of a novel human immunodeficiency virus type 1 protease inhibitor, A-790742” (Antimicrob Agents Chemother, 2008)

Legend:
[1] = tested on: Human immunodeficiency virus 1; assay: (§1) Antiviral activity against HIV1 P9 infected in human MT4 cells derived from viral passages with A-790742 harboring protease V82V/L and I84V mutation assessed as reduction in viral cytopathogenicity treated 1 hr post infection measured 5 days post infection by MTT assay relative to wild type HIV1 pNL4-3; format: functional
Summary of the method: (§2)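 For the assay, 10⁶ MT-4 cells were infected at MOI 0.003, washed after 1 h, and plated at 10⁴ cells/well with eight serial compound dilutions in triplicate (0.5% DMSO final). MTT cytopathic read-out at day 5; EC50 from dose-response fitting.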

[2] = tested on: Human immunodeficiency virus 1; assay: Antiviral activity against HIV1 clone1 infected in HEK293 cells harboring A-790742-selected protease I84V mutation assessed as reduction in viral replication by luciferase reporter gene assay relative to wild type HIV1 pNL4-3; format: functional
Summary of the method: (§3)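 Single-cycle assay: HEK-293 cells were cotransfected with luciferase-reporter HIV-1 protease clones plus a VSV-G expression vector. After 4 h, cells were replated at 2 × 10⁴/well over serial inhibitor dilutions in triplicate. Pseudovirus collected at 48 h infected fresh HEK-293 (10⁴/well). Luciferase read 48 h later gave % inhibition versus untreated and EC50. Fold change against WT pNL4-3-Luc (clones 1-4) or RF-Luc (clone 5) is the mean of three experiments.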

[3] = tested on: Human immunodeficiency virus 1; assay: as §1, with “pNL4-3” for “P9”, “from 9” for “from”, “with 80 nM” for “with”; format: functional
Summary of the method: (§4)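 Selection: MT-4 cells infected with parental pNL4-3 or RF (MOI 0.003, 2 h), then passaged under rising selecting drug whenever supernatant p24 (ELISA) exceeded 10 ng/ml. Passage viruses titred by TCID50 (Spearman-Karber). Assay: 10^6 MT-4 cells infected at MOI 0.003 for 1 h, washed, and seeded at 10^4 cells/well with eight serial dilutions, triplicate, 0.5% DMSO final. Day-5 MTT read-out; EC50 fold-change versus parental wild type.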

[4] = tested on: Human immunodeficiency virus 1; assay: Antiviral activity against HIV1 isolate 13 infected in human MT4 cells obtained from protease inhibitor-resistant patient harboring protease L10I, K14R, L33F, E34Q, R41K, K45R, M46I, I50V, K55R, L63P, A71V, G73T, V77I, V82A, L90M, I93L mutation derived from viral passages with Lopinavir assessed as reduction in viral cytopathogenicity treated 1 hr post infection measured 5 days post infection by …; format: functional
[5] = tested on: Human immunodeficiency virus 1; assay: Antiviral activity against HIV1 isolate 7 infected in human MT4 cells obtained from protease inhibitor-resistant patient harboring protease L10I, M46M/L, G48V, I54V, L63P, A71V, I72M, V77I, V82A, L90M, I93L mutation derived from viral passages with Lopinavir assessed as reduction in viral cytopathogenicity treated 1 hr post infection measured 5 days post infection by MTT assay relative to wild …; format: functional
[6] = tested on: Human immunodeficiency virus 1; assay: (§5) Antiviral activity against HIV1 RF infected in human MT4 cells derived from 8 viral passages with 52 nM A-790742 harboring protease V75I mutation assessed as reduction in viral cytopathogenicity treated 1 hr post infection measured 5 days post infection by MTT assay relative to wild type HIV1 RF; format: functional; summary of the method: as §4
[7] = tested on: Human immunodeficiency virus 1; assay: as §1, with “pNL4-3” for “P9”, “from 18” for “from”, “with 900 nM” for “with”, “L33F, K45I, A71A/V, V77V/I, V82L,” for “V82V/L and”; format: functional; summary of the method: as §4
[8] = tested on: Human immunodeficiency virus 1; assay: as §1, with “P15” for “P9”, “L33L/F, K45I, V82L,” for “V82V/L”; format: functional; summary of the method: as §2
[9] = tested on: Human immunodeficiency virus 1; assay: Antiviral activity against wild-type HIV1 RF infected in human MT4 cells assessed as reduction in viral cytopathogenicity treated 1 hr post infection measured 5 days post infection in absence of human serum by MTT assay; format: functional, organism-based; conditions: Human immunodeficiency virus 1, RF; summary of the method: as §2
[10] = tested on: Human immunodeficiency virus 1; assay: Antiviral activity against HIV1 clone4 infected in HEK293 cells harboring A-790742-selected protease L33F, A71V, G73S, V77I, V82L, and I84V mutation assessed as reduction in viral replication by luciferase reporter gene assay relative to wild type HIV1 pNL4-3; format: functional; summary of the method: as §3
[11] = tested on: Human immunodeficiency virus 1; assay: as §5, with “13” for “8”, “340” for “52”, “M46I, L63P, A71V, V82G” for “V75I”; format: functional; summary of the method: as §4
[12] = tested on: Human immunodeficiency virus 1; assay: Antiviral activity against HIV1 isolate 10 infected in human MT4 cells obtained from protease inhibitor-resistant patient harboring protease L10I, I13V, K20R, L33F, E35D, M36I, N37D, I54L, Q58E, I62V, L63P, A71V, V82A, I84V, L90M mutation derived from viral passages with Lopinavir assessed as reduction in viral cytopathogenicity treated 1 hr post infection measured 5 days post infection by MTT …; format: functional

COC(=O)N[C@H](C(=O)N[C@H](Cc1ccc(-c2ccccn2)cc1)C[C@H](O)[C@H](Cc1ccccc1)NC(=O)[C@@H](N1CCN(Cc2cccc(C(C)(C)O)n2)C1=O)C(C)(C)C)C(C)(C)C
Ratio EC50 [1]: 13
Ratio EC50 [2]: 2
Ratio EC50 [3]: 26.7
Ratio EC50 [4]: 2
Ratio EC50 [5]: 2
Ratio EC50 [6]: 10.4
Ratio EC50 [7]: 300
Ratio EC50 [8]: 29
EC50 [9]: 5 nM
Ratio EC50 [10]: 158
Ratio EC50 [11]: 68
Ratio EC50 [12]: 10
